Measurements: ChEMBL document CHEMBL4689842, “EUbOPEN Chemogenomics Library wave 1” (2021)

Tested on: U2OS
Test: Multiplex assay against U2OS
Type: toxicity, cell-based
Conditions: human
How it was run: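 Hoechst33342, BioTracker Green Microtubule Cytoskeleton Dye, MitoTracker Red and Annexin V Alexa Fluor 680 were added to live cells at seeding, and imaging on a CQ1 microscope at 37°C and 5% CO2 followed compound addition. Gating by CellPathfinder machine learning separated cells into Hoechst high-intensity objects or normal cells, then normal cells into healthy, pyknosed or fragmented nuclei, then pyknosed cells into mitotic or apoptotic. Per cents of healthy-nucleus cells are reported for the tubulin, mitochondrial-mass and membrane-permeability phenotypes.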

[1] = 12 h, 1 µM, compound concentration 1 uM, replicate 1
[2] = 12 h, 1 µM, compound concentration 1 uM, replicate 2
[3] = 12 h, 10 µM, compound concentration 10 uM, replicate 1
[4] = 12 h, 10 µM, compound concentration 10 uM, replicate 2
[5] = 24 h, 1 µM, compound concentration 1 uM, replicate 1
[6] = 24 h, 1 µM, compound concentration 1 uM, replicate 2
[7] = 24 h, 10 µM, compound concentration 10 uM, replicate 1
[8] = 24 h, 10 µM, compound concentration 10 uM, replicate 2
[9] = 48 h, 1 µM, compound concentration 1 uM, replicate 1
[10] = 48 h, 1 µM, compound concentration 1 uM, replicate 2
[11] = 48 h, 10 µM, compound concentration 10 uM, replicate 1
[12] = 48 h, 10 µM, compound concentration 10 uM, replicate 2

CCOc1cc(C(=O)N2CCC(N3CCN(C)CC3)CC2)ccc1Nc1ncc2c(n1)N(C1CCCC1)c1ccccc1C(=O)N2C was tested, and the “Population Apoptotic (%)” value [1] was 73%, the “Population Fragmented Nuclei (%)” value [1] was 14% and the “Population Healthy Nuclei (%)” value [1] was 70%. For the same compound, the “Population Hoechst High Intensity Objects (%)” value [1] was 6%, the “Population Membrane Permeable-Phenotype (%)” value [1] was 8% and the “Population Mitochondria Different-Phenotype (%)” value [1] was 75%. For the same compound, the “Population Mitotic Cells (%)” value [1] was 26%, the “Population Normal (%)” value [1] was 93% and the “Population Pyknosed Nuclei (%)” value [1] was 15%. The “Population Tubulin-Different-Phenotype (%)” value [1] was 69%, the “Total Cell Count” value [1] was 153 and the “Population Apoptotic (%)” value [2] was 75%. The “Population Fragmented Nuclei (%)” value [2] was 6%, the “Population Healthy Nuclei (%)” value [2] was 80% and the “Population Hoechst High Intensity Objects (%)” value [2] was 10%. The “Population Membrane Permeable-Phenotype (%)” value [2] was 4%, the “Population Mitochondria Different-Phenotype (%)” value [2] was 76% and the “Population Mitotic Cells (%)” value [2] was 25%. The “Population Normal (%)” value [2] was 89%, the “Population Pyknosed Nuclei (%)” value [2] was 12% and the “Population Tubulin-Different-Phenotype (%)” value [2] was 48%. The “Total Cell Count” value [2] was 67, the “Population Apoptotic (%)” value [3] was 83% and the “Population Fragmented Nuclei (%)” value [3] was 19%. For the same compound, the “Population Healthy Nuclei (%)” value [3] was 48%, the “Population Hoechst High Intensity Objects (%)” value [3] was 7% and the “Population Membrane Permeable-Phenotype (%)” value [3] was 95%. The “Population Mitochondria Different-Phenotype (%)” value [3] was 97%, the “Population Mitotic Cells (%)” value [3] was 16% and the “Population Normal (%)” value [3] was 92%. The “Population Pyknosed Nuclei (%)” value [3] was 32%, the “Population Tubulin-Different-Phenotype (%)” value [3] was 100% and the “Total Cell Count” value [3] was 181. For the same compound, the “Population Apoptotic (%)” value [4] was 92%, the “Population Fragmented Nuclei (%)” value [4] was 21% and the “Population Healthy Nuclei (%)” value [4] was 50%. For the same compound, the “Population Hoechst High Intensity Objects (%)” value [4] was 6%, the “Population Membrane Permeable-Phenotype (%)” value [4] was 93% and the “Population Mitotic Cells (%)” value [4] was 7%. The “Population Normal (%)” value [4] was 93%, the “Population Pyknosed Nuclei (%)” value [4] was 27% and the “Total Cell Count” value [4] was 69. The “Population Apoptotic (%)” value [5] was 50%, the “Population Healthy Nuclei (%)” value [5] was 61% and the “Population Hoechst High Intensity Objects (%)” value [5] was 4%. For the same compound, the “Population Membrane Permeable-Phenotype (%)” value [5] was 2%, the “Population Mitochondria Different-Phenotype (%)” value [5] was 64% and the “Population Mitotic Cells (%)” value [5] was 50%. For the same compound, the “Population Normal (%)” value [5] was 95%, the “Population Pyknosed Nuclei (%)” value [5] was 22% and the “Population Tubulin-Different-Phenotype (%)” value [5] was 17%. The “Total Cell Count” value [5] was 142, the “Population Apoptotic (%)” value [6] was 22% and the “Population Fragmented Nuclei (%)” value [6] was 16%. For the same compound, the “Population Healthy Nuclei (%)” value [6] was 72%, the “Population Hoechst High Intensity Objects (%)” value [6] was 5% and the “Population Membrane Permeable-Phenotype (%)” value [6] was 5%. For the same compound, the “Population Mitochondria Different-Phenotype (%)” value [6] was 65%, the “Population Mitotic Cells (%)” value [6] was 77% and the “Population Normal (%)” value [6] was 94%. The “Population Pyknosed Nuclei (%)” value [6] was 11%, the “Population Tubulin-Different-Phenotype (%)” value [6] was 27% and the “Total Cell Count” value [6] was 71. The “Population Apoptotic (%)” value [7] was 92%, the “Population Fragmented Nuclei (%)” value [7] was 23% and the “Population Healthy Nuclei (%)” value [7] was 17%. For the same compound, the “Population Hoechst High Intensity Objects (%)” value [7] was 7%, the “Population Membrane Permeable-Phenotype (%)” value [7] was 93% and the “Population Mitochondria Different-Phenotype (%)” value [7] was 100%. The “Population Mitotic Cells (%)” value [7] was 7%, the “Population Normal (%)” value [7] was 92% and the “Total Cell Count” value [7] was 215. The “Population Apoptotic (%)” value [8] was 88%, the “Population Fragmented Nuclei (%)” value [8] was 10% and the “Population Healthy Nuclei (%)” value [8] was 30%. For the same compound, the “Population Hoechst High Intensity Objects (%)” value [8] was 11%, the “Population Membrane Permeable-Phenotype (%)” value [8] was 100% and the “Population Mitochondria Different-Phenotype (%)” value [8] was 96%. The “Population Mitotic Cells (%)” value [8] was 11%, the “Population Normal (%)” value [8] was 88% and the “Population Pyknosed Nuclei (%)” value [8] was 59%. For the same compound, the “Population Tubulin-Different-Phenotype (%)” value [8] was 100%, the “Total Cell Count” value [8] was 85 and the “Population Apoptotic (%)” value [9] was 53%. The “Population Fragmented Nuclei (%)” value [9] was 15%, the “Population Healthy Nuclei (%)” value [9] was 64% and the “Population Hoechst High Intensity Objects (%)” value [9] was 3%. For the same compound, the “Population Membrane Permeable-Phenotype (%)” value [9] was 1%, the “Population Mitochondria Different-Phenotype (%)” value [9] was 28% and the “Population Mitotic Cells (%)” value [9] was 46%. For the same compound, the “Population Normal (%)” value [9] was 96%, the “Population Pyknosed Nuclei (%)” value [9] was 19% and the “Population Tubulin-Different-Phenotype (%)” value [9] was 9%. The “Total Cell Count” value [9] was 151, the “Population Apoptotic (%)” value [10] was 42% and the “Population Fragmented Nuclei (%)” value [10] was 13%. For the same compound, the “Population Healthy Nuclei (%)” value [10] was 72%, the “Population Hoechst High Intensity Objects (%)” value [10] was 5% and the “Population Membrane Permeable-Phenotype (%)” value [10] was 12%. For the same compound, the “Population Mitochondria Different-Phenotype (%)” value [10] was 40%, the “Population Mitotic Cells (%)” value [10] was 57% and the “Population Normal (%)” value [10] was 94%. For the same compound, the “Population Pyknosed Nuclei (%)” value [10] was 14%, the “Population Tubulin-Different-Phenotype (%)” value [10] was 25% and the “Total Cell Count” value [10] was 81. For the same compound, the “Population Apoptotic (%)” value [11] was 93%, the “Population Fragmented Nuclei (%)” value [11] was 34% and the “Population Healthy Nuclei (%)” value [11] was 1%. For the same compound, the “Population Hoechst High Intensity Objects (%)” value [11] was 14%, the “Population Membrane Permeable-Phenotype (%)” value [11] was 100% and the “Population Mitochondria Different-Phenotype (%)” value [11] was 100%. The “Population Mitotic Cells (%)” value [11] was 6%, the “Population Normal (%)” value [11] was 85% and the “Population Pyknosed Nuclei (%)” value [11] was 63%. The “Population Tubulin-Different-Phenotype (%)” value [11] was 100%, the “Total Cell Count” value [11] was 281 and the “Population Apoptotic (%)” value [12] was 100%. For the same compound, the “Population Fragmented Nuclei (%)” value [12] was 16%, the “Population Healthy Nuclei (%)” value [12] was 20% and the “Population Hoechst High Intensity Objects (%)” value [12] was 18%. The “Population Membrane Permeable-Phenotype (%)” value [12] was 93%, the “Population Mitochondria Different-Phenotype (%)” value [12] was 86% and the “Population Mitotic Cells (%)” value [12] was 0%. The “Population Normal (%)” value [12] was 81%, the “Population Pyknosed Nuclei (%)” value [12] was 62% and the “Population Tubulin-Different-Phenotype (%)” value [12] was 93%. The “Total Cell Count” value [12] was 103.
